Experimental findings from PubChem BioAssay AID651950 (The Scripps Research Institute Molecular Screening Center, 2012) are described below.

Values without a mark were called inactive. The source made the active and inactive calls. The rule behind the calls is not given here.

A short description of the test: Hsp70 transcriptional activators, SAR follow-up, cell-based, HeLa, Hsp70 promoter luciferase, luminescence (AID 651950). Conditions: HeLa hsp70.1pr-luc reporter; at 99 µM (top of the series). The method in brief:
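detection: luciferase luminescence; read-out: % activation relative to DMSO and MG132 controls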
For `O=C1/C(=C/c2ccncc2)CCC/C1=C\c1ccncc1`, the activation was -1.1% (active).

Regarding `COc1cccc(N2C(=O)NC(=O)/C(=C/C=C/c3ccccc3[N+](=O)[O-])C2=O)c1`, the activation was -1.6%. The result for `O=C1NC(=O)N(c2cccc(Br)c2)C(=O)/C1=C/C=C/c1ccccc1` reads -0.8% (active). The same measure for `O=c1c([N+](=O)[O-])c(Cl)c2ccccc2n1Cc1ccccc1`: -0.4%; for `O=[N+]([O-])c1c(Nc2ccc(Cl)cc2)cc(Cl)c2nonc12`: -0.9% (active). On to `COc1cc(C(=O)/C(=C/c2cccnc2)c2nc3ccccc3o2)cc(OC)c1OC`, for which the activation is -1.5%.

Consider `O=C1NC(=O)N(c2cccc(Cl)c2)C(=O)/C1=C\C=C\c1ccccc1`, for which the activation is -0.7% (active).
